Lmaj promast: inhibitors of Leishmania major promastigote growth; Leishmania major promastigotes, resazurin fluorescence viability; inhibition, % at 10 µM; 200,000 tested, 9% active;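 note: promastigotes grown with compound for 44 hours at 28 °C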
Avidin fluor: avidin bead compound fluorescence profile. Avidin beads, compound fluorescence 488/530 nm, flow cytometry; stronger effect = higher value. fluorescence (KMESF) at 10 µM. 220,000 tested, 0.38% active; in the data active = fluorescence above about 47
ABCG2 block: inhibitors of human ABCG2 transporter, ABCB1 counter-screen; Q9UNQ0; IgMXP3 cells, JC-1 efflux, flow cytometry; inhibition, % at 6.6 µM; 190,000 tested, 0.1% active;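 active = inhibition above 80%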;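 note: 0% = DMSO and 100% = nicardipine control wells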
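Test system: IgMXP3 (ABCG2) plus far-red-tagged CCRF-Adr (ABCB1) cells / Amount: 3 million cells/mL in well / Reagent: JC-1 transporter substrate / Timing: 10 min compound exposure, 25 °C / Signal: flow cytometry, 530 nm JC-1 signal / Read-out: percent efflux inhibition, scaled nicardipine 100% to DMSO 0% / Benchmarks: nicardipine as high control, DMSO as low control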
ABCB1 block: blocks JC-1 efflux by human ABCB1 transporter; P08183; 190,000 tested, 0.067% active; inhibition, % at 6.6 µM; AID 1326; CCRF-Adr cells, flow cytometry; in the data active = inhibition above about 40%;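 note: 0% = vehicle and 100% = reference inhibitor; higher value means more JC-1 retained so stronger ABCB1 efflux block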
GSH bead fluor: compound fluoresces at 488/530 nm on GSH beads. AID 1776. 190,000 tested, 0.25% active. GSH beads flow cytometry, compound fluorescence 488/530 nm; stronger effect = higher value. fluorescence (KMESF) at 10 µM; in the data active = fluorescence above about 89;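 note: glutathione beads carrying GST-tagged Bcl family fusion proteins plus one bare bead set; values are compound well signal with DMSO vehicle wells as background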
PKD1 kinase inh: inhibitors of human PKD1 kinase. PKD1 kinase fluorescence polarization assay. 200,000 tested, 0.056% active. inhibition, % (concentration not given with the values). Q15139
Numbers without * were called inactive. Only a selection was taken, and hits are over-represented in it overall. Cut-off read from the data, not from the text of the source, unless noted: active = inhibition above about 50%; inactive = the rest.

How did Nn1cnnc1N/N=C/c1ccc(Cl)c([N+](=O)[O-])c1 do in these assays?
Lmaj promast: 53.9*; Avidin fluor: 21; ABCG2 block: 1.3; ABCB1 block: 0.1; GSH bead fluor: 10; PKD1 kinase inh: 1.1

How did Cc1nn(CC(=O)OCC(=O)Nc2ccccc2[N+](=O)[O-])c(C)c1[N+](=O)[O-] do in these assays?
Lmaj promast: 64.9*; Avidin fluor: 7; ABCG2 block: 46.2; ABCB1 block: 1.6; GSH bead fluor: 7; PKD1 kinase inh: -6.5

How did CCCCNC(=O)Oc1c(Br)cc2sc(=O)oc2c1Br do in these assays?
Avidin fluor: 7

What do the screens show for `COc1cccc(C(=O)OCC(=O)Nc2cc(C)c(C)cc2[N+](=O)[O-])c1`?
Lmaj promast: 2.1; Avidin fluor: 9; ABCG2 block: 9.3; ABCB1 block: 0.6; GSH bead fluor: 14; PKD1 kinase inh: -6.3

What do the screens show for `CCCn1c(SCC(=O)N2CCCC2)nc2c1c(=O)n(C)c(=O)n2C`?
Lmaj promast: 12.0; Avidin fluor: 77*; ABCG2 block: 2.6; ABCB1 block: 1.0; GSH bead fluor: 9; PKD1 kinase inh: 4.9

Results for CCn1c(SCC(=O)NNC(=O)c2ccco2)nnc1-c1ccco1 ?
Lmaj promast: 2.2; Avidin fluor: 26; ABCG2 block: 0.8; ABCB1 block: 0.4; GSH bead fluor: 12; PKD1 kinase inh: -0.1

Results for COc1ccc(C(OCC2CO2)c2ccc(OC)cc2)cc1 (centres undefined) ?
Lmaj promast: -6.8; Avidin fluor: 14; ABCG2 block: 9.3; ABCB1 block: 1.6; GSH bead fluor: 15; PKD1 kinase inh: 5.6

Results for Cc1ccc(N2CCN(C(=O)N3CCOCC3)CC2)c(C)c1 ?
Lmaj promast: -9.3; Avidin fluor: 25; ABCG2 block: 0.2; ABCB1 block: -0.1; GSH bead fluor: 9; PKD1 kinase inh: 6.0

How did Cc1ccccc1C1C(C#N)=C2N=C(N)c3c(sc4c3CCCCC4)N2C2=C1C(=O)CC(C)(C)C2 (centres undefined) do in these assays?
Lmaj promast: 61.9*; Avidin fluor: 9; ABCG2 block: -0.3; ABCB1 block: 0.7; GSH bead fluor: 11; PKD1 kinase inh: -7.5

Results for COc1ccccc1OCc1nc(Cc2ccc(Cl)cc2)no1 ?
Lmaj promast: 3.6; Avidin fluor: 9; ABCG2 block: 1.8; ABCB1 block: 0.6; GSH bead fluor: 12; PKD1 kinase inh: -9.1

Results for O=C(Nc1nccs1)c1cccc(N2C(=O)c3cccc4c([N+](=O)[O-])ccc(c34)C2=O)c1 ?
Lmaj promast: 73.0*; Avidin fluor: 4; ABCG2 block: -0.1; ABCB1 block: -0.1; GSH bead fluor: 45; PKD1 kinase inh: -0.9

How did CN(c1ccccc1)c1nc(N2CCCC2)nc(-n2ccnc2)n1 do in these assays?
Lmaj promast: 95.0*; Avidin fluor: 22; ABCG2 block: 0.3; ABCB1 block: 0.1; GSH bead fluor: 23; PKD1 kinase inh: 0.5

What do the screens show for `CSc1nc2n(n1)C(c1cccs1)C1=C(CCCC1=O)N2` (centres undefined)?
Lmaj promast: -8.3; Avidin fluor: 5; ABCG2 block: 1.0; ABCB1 block: -0.1; GSH bead fluor: 22; PKD1 kinase inh: 4.6

How did CCCn1c(SCC(=O)c2c(C)[nH]c(C)c2C(=O)OCC)nc2ccccc21 do in these assays?
Lmaj promast: 63.5*; Avidin fluor: 16; ABCG2 block: 35.8; ABCB1 block: 8.6; GSH bead fluor: 7; PKD1 kinase inh: -2.8

What do the screens show for `O=c1[nH]c(CSc2ncccn2)nc2c1cnn2-c1ccccc1`?
Lmaj promast: 54.5*; Avidin fluor: 15; ABCG2 block: 6.1; ABCB1 block: 0.7; GSH bead fluor: 12; PKD1 kinase inh: -21.4

What do the screens show for `CCCCCC(O)(CCN1CCCCC1)c1ccc(OCC)cc1` (centres undefined)?
Lmaj promast: 26.8; Avidin fluor: 8; ABCG2 block: 1.3; ABCB1 block: 1.2; GSH bead fluor: 24; PKD1 kinase inh: 2.3

Results for CCOC(=O)C1CCN(CC(O)COc2ccc(C(=O)CC)cc2)CC1 (centres undefined) ?
Lmaj promast: 93.7*; Avidin fluor: 15; ABCG2 block: 2.6; ABCB1 block: 1.0; GSH bead fluor: 46; PKD1 kinase inh: -9.1

Results for CN1c2ccccc2C(C)(C)C12CC(c1ccc(S(=O)(=O)N3CCCCC3)cc1)=NO2 (centres undefined) ?
Lmaj promast: 44.0; Avidin fluor: 3; ABCG2 block: -2.5; ABCB1 block: -0.4; GSH bead fluor: 5; PKD1 kinase inh: -13.2

Results for COc1ccc(C(=O)c2ccc(N3CCN(C(=O)c4ccc(F)cc4)CC3)c(F)c2)cc1Br ?
Lmaj promast: 41.4; Avidin fluor: 5; ABCG2 block: 5.8; ABCB1 block: 2.0; GSH bead fluor: 19; PKD1 kinase inh: -0.3

What do the screens show for `Nc1nonc1C(=O)NCCNCc1cc(Br)ccc1OCc1ccccc1F`?
Lmaj promast: 66.1*; Avidin fluor: 10; ABCG2 block: 7.2; ABCB1 block: 3.0; GSH bead fluor: 35; PKD1 kinase inh: 0.6

Results for S=C(NCCc1ccccc1)N1CCN(Cc2ccccc2)CC1 ?
Lmaj promast: 57.5*; Avidin fluor: 5; ABCG2 block: -4.0; ABCB1 block: -0.3; GSH bead fluor: 14; PKD1 kinase inh: -3.5

Results for CCOC(=O)c1[nH]c(C)c(C(=O)Nc2ccc(C)c(Cl)c2)c1C ?
Lmaj promast: 8.4; Avidin fluor: 62*; ABCG2 block: 7.4; ABCB1 block: 0.7; GSH bead fluor: 25; PKD1 kinase inh: -5.1

How did CCc1ccc(CN(C)CC(=O)Nc2sccc2C#N)cc1 do in these assays?
Lmaj promast: -2.7; Avidin fluor: 3; ABCG2 block: 1.6; ABCB1 block: -0.1; GSH bead fluor: 7; PKD1 kinase inh: 0.6

What do the screens show for `CSc1nc(C)cc(C)c1S(=O)(=O)c1ccccc1C`?
Lmaj promast: 17.6; Avidin fluor: 33; ABCG2 block: 3.8; ABCB1 block: 0.8; GSH bead fluor: 18; PKD1 kinase inh: 14.8

Results for COc1cc(-c2nnc3n(CCc4ccccc4)c(=O)c4ccccc4n23)cc(OC)c1OC ?
Lmaj promast: 71.9*; Avidin fluor: 10; ABCG2 block: 13.8; ABCB1 block: 12.5; GSH bead fluor: 9; PKD1 kinase inh: 2.0

What do the screens show for `C=C1CC2C=C(NC(C)=O)CC(C1)C2` (centres undefined)?
Lmaj promast: 0.1; Avidin fluor: 11; ABCG2 block: 0.3; ABCB1 block: 0.0; GSH bead fluor: 31; PKD1 kinase inh: -9.5

Results for CCC(c1nnnn1Cc1ccccc1)N(Cc1ccco1)Cc1cc2cc(OC)ccc2[nH]c1=O (centres undefined) ?
Lmaj promast: 18.2; Avidin fluor: 11; ABCG2 block: 7.1; ABCB1 block: 1.9; GSH bead fluor: 11; PKD1 kinase inh: -10.9

How did Cn1nc(C(=O)OCC(=O)Nc2cccc(S(=O)(=O)N3CCCC3)c2)c2ccccc2c1=O do in these assays?
Avidin fluor: 14

What do the screens show for `CCn1cc(C(=O)O)c(=O)c2cnc(N3CCN(C(=S)NC(=O)c4ccccc4Cl)CC3)nc21`?
Avidin fluor: 4

Results for CC(=O)c1ccc(OCC(O)CN2CCCC(C)C2)cc1 (centres undefined) ?
Lmaj promast: 42.6; Avidin fluor: 6; ABCG2 block: 2.2; ABCB1 block: 1.1; GSH bead fluor: 22; PKD1 kinase inh: -11.6

Bioassay records as filed in PubChem BioAssay.
